The record followed here is ChEMBL document CHEMBL2406982, “Structure-activity relationships of new cyanothiophene inhibitors of the essential peptidoglycan biosynthesis enzyme MurF” (Eur J Med Chem, 2013).

≈ marks a conversion by molar mass, not a printed value. Calls of active or inactive are those of the source. The calls are words filed in the database; no cut-off is given here. A value given as a limit tells only on which side of the number the result lay.

Assay [1] deals with Escherichia coli. Put plainly: Inhibition of Escherichia coli MurF using D-Ala-D-Ala/UMtri-mDAP as substrate assessed as residual activity at 100 uM after 15 mins by Malachite green method. Put shortly: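 Purified E. coli MurF in 50 mM Hepes pH 8.0, 50 mM MgCl2, 0.005% Triton X-114, with D-Ala-D-Ala, UMtri-mDAP and ATP. Compound was added in DMSO (final 5% v/v). Mixtures were incubated 15 min at 37 °C, quenched with Biomol reagent, and absorbance was read at 650 nm after 5 min. Runs were in duplicate. Residual activity was taken versus DMSO-only controls. IC50 came from residual activity at seven concentrations.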

The nature of assay [2]: Inhibition of Streptococcus pneumoniae MurF.
For assay [3], the system named is Staphylococcus aureus. Put plainly: Inhibition of Staphylococcus aureus MurF using D-Ala-D-Ala/UMtri-L-Lys as substrate assessed as residual activity at 100 uM after 15 mins by Malachite green method. Put shortly: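 S. aureus MurF, purified, assayed in 50 mM Hepes pH 8.0 with 20 mM MgCl2 and 0.005% Triton X-114, with D-Ala-D-Ala, UMtri-L-Lys and ATP. Compound was in DMSO (5% v/v final). After 15 min at 37 °C, Biomol reagent was added and A650 was read 5 min later. Duplicates were run. Residual activity was relative to 5% DMSO controls. IC50 was read as 50% residual activity across seven concentrations.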

For assay [4], the system named is Streptococcus pneumoniae. Put plainly: Antimicrobial activity against Streptococcus pneumoniae R6 by broth microdilution method. The class given is functional. Put shortly:
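MIC by CLSI broth microdilution in Mueller-Hinton broth supplemented with 5% (v/v) lysed horse blood.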

A short description of assay [5]: Inhibition of Streptococcus pneumoniae MurF using D-Ala-D-Ala/UMtri-L-Lys as substrate after 15 mins by Malachite green method. The method, boiled down: (§1)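 Purified S. pneumoniae MurF in 50 mM Hepes pH 8.0, 50 mM MgCl2, 0.005% Triton X-114, with D-Ala-D-Ala, UMtri-L-Lys and ATP. Compound was added in DMSO (5% v/v final). Reactions ran 15 min at 37 °C, were stopped with Biomol malachite green reagent, and A650 was measured after 5 min. Runs were in duplicate. Residual activity was versus DMSO controls. IC50 was from seven concentrations.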

Assay [6] has as its system Escherichia coli. Put plainly: Antimicrobial activity against Escherichia coli AB734 by broth microdilution method. The class given is functional, organism-based. The method, boiled down: (§2)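 Broth microdilution MIC per CLSI guidelines in Mueller-Hinton broth. E. coli 1411 and AB734 were also tested with added polymyxin B nonapeptide to permeabilise the outer membrane.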

The subject of assay [7] is Staphylococcus aureus. Put plainly: Antimicrobial activity against Staphylococcus aureus SH1000 by broth microdilution method. It counts as functional, organism-based. Put shortly:
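MIC by broth microdilution in Mueller-Hinton broth following CLSI guidelines.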

The subject of assay [8] is Streptococcus pneumoniae. In words: Inhibition of Streptococcus pneumoniae MurF using D-Ala-D-Ala/UMtri-L-Lys as substrate assessed as residual activity at 100 uM after 15 mins by Malachite green method. The method, boiled down:
as §1

The subject of assay [9] is Escherichia coli. Put plainly: Antimicrobial activity against Escherichia coli 1411 by broth microdilution method. It counts as functional, organism-based. The method, boiled down: as §2

Take `N#Cc1c(NC(=O)c2cc(S(=O)(=O)N3CCOCC3)c(Cl)cc2Cl)sc2c1CCCC2`: the Activity in [1] is 100%; in [3] it was 107%. In addition, the figures for the IC50 in [2] and in assay [5] were 1 µM and 4 µM, respectively. The compound further showed a minimum inhibitory concentration (MIC) in assay [4] of 64 µg/mL (≈ 128 µM).

`CCOC(=O)c1ccc(N2CCc3c(sc(NC(=O)c4cc(S(=O)(=O)N5CCOCC5)c(Cl)cc4Cl)c3C#N)C2)cc1`: the Activity stood at 98% in assay [1], 79% in assay [3] and 80% in assay [8]. In addition, the result in [6], in [7] and in assay [9] was inactive. The compound also had an MIC in assay [4] of more than 128 µg/mL.

As to `N#Cc1c(NC(=O)c2cc(S(=O)(=O)N3CCSCC3)c(Cl)cc2Cl)sc2c1CCCC2`, the Activity in [1] was determined as 91%; in assay [3] it was 95%; in assay [8], 42%. Besides, the result in [6], in [7] and in assay [9] was inactive. The compound further yielded an MIC in assay [4] of more than 128 µg/mL.

In assay [2], `N#Cc1c(NC(=O)c2cc(S(=O)(=O)N3CCOCC3)c(Cl)cc2Cl)sc2c1CC[C@@H](c1ccc(O)cc1)C2` showed an IC50 of 0.022 µM.
